Assay [1] has as its target Histamine H1 receptor (Cavia porcellus) (UniProt P31389). Description: Compound was tested for the displacement of [3H]mepyramine from Histamine H1 receptor by competition binding assay. The essentials:
(§1)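 Membranes from guinea pig brain minus cerebellum (P2 fraction, pre-incubated 15 min at 25 °C, stored at –80 °C). Competition with 2 nM [3H]mepyramine in 50 mM Na+K+-phosphate pH 7.4, 1 h at 30 °C, triplicate tubes. Nonspecific binding defined with 20.0 μM triprolidine. Bound ligand collected on GF/B glass fibre filters, rinsed three times with cold buffer and counted by liquid scintillation.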

The next assay is filed under the species Cavia porcellus. Description: Compound was tested for the displacement of [3H]mepyramine from Histamine H1 receptor by competition binding assay. The essentials: as §1
(In general: Displacement assays read how much labelled ligand stays bound in the presence of the test substance.)

Some results are limits rather than exact numbers.

Sequence of Histamine H1 receptor (Cavia porcellus) (P31389 whole entry): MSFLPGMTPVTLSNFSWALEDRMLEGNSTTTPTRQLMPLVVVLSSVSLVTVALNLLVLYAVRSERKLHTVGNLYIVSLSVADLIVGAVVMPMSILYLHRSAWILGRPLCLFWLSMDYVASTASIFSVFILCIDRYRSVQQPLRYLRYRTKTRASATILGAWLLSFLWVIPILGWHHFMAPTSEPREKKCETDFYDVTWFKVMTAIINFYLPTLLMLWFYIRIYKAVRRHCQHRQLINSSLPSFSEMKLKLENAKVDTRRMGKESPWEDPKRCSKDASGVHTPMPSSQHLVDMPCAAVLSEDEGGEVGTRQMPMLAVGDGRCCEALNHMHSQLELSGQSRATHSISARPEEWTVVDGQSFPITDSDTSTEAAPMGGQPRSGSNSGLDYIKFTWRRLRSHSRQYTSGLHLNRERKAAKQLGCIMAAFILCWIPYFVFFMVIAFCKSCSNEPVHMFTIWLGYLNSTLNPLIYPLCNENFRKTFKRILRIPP

In turn, `CN(C)CC[C@H](c1ccc(Cl)cc1)c1ccccn1` displayed a K0.5 in assay [1] of 61.6 nM.
Consider `CN(C)C1Cc2ccccc2C(c2ccccc2)C1` (stereo in doubt; 1c), for which the K0.5 in the assay filed under Cavia porcellus was 2.45 nM.
For the compound `Cc1ccc(/C(=C\CN2CCCC2)c2ccccn2)cc1`, the K0.5 in assay [1] worked out at 0.46 nM.
Compound `CN(C)c1ccc2c3c(cccc13)-c1ccccc1-2` yielded a K0.5 in the assay listed under Cavia porcellus of 4000 nM.
Still for that read-out and setting: then `CNC1Cc2ccccc2C(c2ccccc2)C1` (configuration not stated), with 64 nM; and `CN(C)C1Cc2ccccc2C(c2ccccc2)C1` (stereo in doubt; 1b), with 19.1 nM.
Same read-out and setting: then `CN(C)C1Cc2ccccc2C(c2ccccc2)C1` (stereo in doubt; 1a), with 1.07 nM.
The compound `CN(C)CC/C=C1/c2ccccc2COc2ccccc21` showed a K0.5 in assay [1] of 0.16 nM.
As for `CN(C)C1CCc2ccccc2C1c1ccccc1` (stereo in doubt; 8), the K0.5 in the assay listed under Cavia porcellus was more than 2000 nM.
The same measure, in the same setting: then `CCN(CC)C1Cc2ccccc2C(c2ccccc2)C1` (configuration not stated), with 13.3 nM; and `CN(C)C1Cc2ccccc2C(C)(c2ccccc2)C1` (stereo in doubt; 15), with 4.4 nM.
On the same count and under the same terms, to `C[N+](C)(C)C1Cc2ccccc2C(c2ccccc2)C1` (stereo in doubt; 3) belongs 120 nM.
For `OC(CCCN1CCN(c2ncc(F)cn2)CC1)c1ccc(F)cc1` (configuration not stated), the K0.5 in assay [1] worked out at 548 nM.
`CC(C)(C)[C@]1(O)CCN2C[C@H]3c4ccccc4CCc4cccc(c43)[C@@H]2C1` yielded a K0.5 in the assay filed under Cavia porcellus of 405 nM.
Still for that read-out and setting: then `CN(C)C1Cc2cc(O)c(O)cc2C(c2ccccc2)C1` (stereo in doubt; 13), with 11.8 nM; and `CN(C)C1Cc2ccccc2C(c2ccccc2)C1` (stereo in doubt; 1d), with 111 nM.
Take `CN(C)C1Cc2ccccc2C(c2ccc(Cl)cc2)C1` (configuration not stated): in the assay filed under Cavia porcellus, the K0.5 stood at 4.4 nM.
Still for that read-out and setting: then `Nc1ccc2c3c(cccc13)-c1ccccc1-2`, with 4000 nM.
Consider `CN(C)C1Cc2cc(Cl)c(O)cc2C(c2ccccc2)C1` (stereo in doubt; 2), for which the K0.5 in assay [1] is 1.47 nM.
For `CN(C)CCOC(c1ccccc1)c1ccccc1`, the K0.5 in assay [1] is 6.1 nM.
Compound `CN(C)C1Cc2ccccc2C(c2ccc(F)cc2)C1` (configuration not stated) had a K0.5 in the assay listed under Cavia porcellus of 2.3 nM.
With `C=CCN1CC[C@@]2(C)c3cc(O)ccc3C[C@H]1[C@H]2C`, in the assay listed under Cavia porcellus, the K0.5 was found to be 2000 nM.
Same read-out and setting: to `CN(C)C1Cc2ccccc2C(C)(c2ccccc2)C1` (stereo in doubt; 14) belongs 40 nM.
`CN(C)CC[C@@H](c1ccc(Cl)cc1)c1ccccn1` yielded a K0.5 in assay [1] of 1.16 nM.
The compound `Cc1ccccc1C1CC(N(C)C)Cc2ccccc21` (configuration not stated) returned a K0.5 in the assay filed under Cavia porcellus of 12.7 nM.
On to `CN(C)C1Cc2ccccc2C(c2ccccc2Cl)C1` (configuration not stated), for which the K0.5 in the assay filed under Cavia porcellus worked out at 42.7 nM.
The same measure, in the same setting: then `CN(C)C1CCc2ccccc2C1` (configuration not stated), with 75 nM; and `Cc1ccc(C2CC(N(C)C)Cc3ccccc32)cc1` (configuration not stated), with 5 nM; and `CN(C)C1Cc2cc(O)c(O)cc2C(c2ccccc2)C1` (stereo in doubt; 12), with 69 nM.
The same measure, in the same setting: then `C[N+](C)(C)C1Cc2ccccc2C(c2ccccc2)C1` (stereo in doubt; 25), with 107 nM; and `CN(C)C1CCc2ccccc2C(c2ccccc2)C1` (stereo in doubt; 10), with 217 nM.
Same read-out and setting: then `CN1[C@@H]2CC[C@H]1C[C@@H](OC(=O)C(CO)c1ccccc1)C2` (some centres not stated), with 580 nM.

The record behind these values is ChEMBL document CHEMBL1132336, “Synthesis, evaluation, and comparative molecular field analysis of 1-phenyl-3-amino-1,2,3,4-tetrahydronaphthalenes as ligands for histamine H(1) receptors” (J Med Chem, 1999).
